ChEMBL document CHEMBL3808379, “Isouronium and N-hydroxyguanidinium derivatives as Cell growth inhibitors: A comparative study” (Eur J Med Chem, 2016)
Active and inactive are the calls of the source. No cut-off for these calls is given here.

How the values were obtained:
[1] = Cell cycle arrest in human HL60 cells assessed as accumulation at S phase at 50 uM after 72 hrs by propidium iodide staining-based flow cytometric analysis (reference value: 23.58 +/- 1.38%); format: functional; details: HL-60
[2] = Cell cycle arrest in human HL60 cells assessed as accumulation at polyploid Gn phase at 50 uM after 72 hrs by propidium iodide staining-based flow cytometric analysis (reference value: 3.43 +/- 0.48%); format: functional; details: HL-60
[3] = Cell cycle arrest in human HL60 cells assessed as accumulation at polyploid Gn phase at 50 uM after 24 hrs by propidium iodide staining-based flow cytometric analysis (reference value: 2.96 +/- 0.79%); format: functional; details: HL-60
[4] = Cell cycle arrest in human HL60 cells assessed as accumulation at pre-G1 phase at 50 uM after 24 hrs by propidium iodide staining-based flow cytometric analysis (reference value: 0.81 +/- 0.11%); format: functional; details: HL-60
[5] = Cell cycle arrest in human HL60 cells assessed as accumulation at G0/G1 phase at 50 uM after 48 hrs by propidium iodide staining-based flow cytometric analysis (reference value: 58.77 +/- 2.33%); format: functional; details: HL-60
[6] = Cell cycle arrest in human HL60 cells assessed as accumulation at pre-G1 phase at 50 uM after 72 hrs by propidium iodide staining-based flow cytometric analysis (reference value: 2.21 +/- 0.57%); format: functional; details: HL-60
[7] = Cell cycle arrest in human HL60 cells assessed as accumulation at G2/M phase at 50 uM after 24 hrs by propidium iodide staining-based flow cytometric analysis (reference value: 16.73 +/- 0.59%); format: functional; details: HL-60
[8] = Cytotoxicity in mouse NIH/3T3 cells assessed as induction of apoptosis at 50 to 100 uM after 72 hrs by propidium iodide staining-based flow cytometric analysis; format: cell-based; details: nih3t3, 72 h
In short: (§1)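 Cells seeded at 6000 cells per cm² and left 24 h, then given compound at 50 or 100 μM or vehicle (1% ddH2O) for 72 h. Trypsinised, fixed overnight at −20 °C in ice-cold 70% EtOH/PBS, then PI-stained 30 min at 37 °C. 10,000 gated events per sample. Sub-diploid (<2N, M1) cells scored as apoptotic. Mean ± S.E.M., ≥3 experiments.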

[9] = Cell cycle arrest in human HL60 cells assessed as accumulation at G2/M phase at 50 uM after 48 hrs by propidium iodide staining-based flow cytometric analysis (reference value: 11.35 +/- 1.05%); format: functional; details: HL-60
[10] = Cytotoxicity against human MCF10A cells assessed as cell viability reduction at 50 to 100 uM incubated for 72 hrs by alamar blue-based fluorimetric assay; details: mcf-10a
In short: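 MCF-10A cells, 2000 per well, were allowed to attach for 24 h, then treated with 50 or 100 µM or with 1% ddH2O vehicle for 72 h. AlamarBlue (10% v/v) was added for 4.5 h at 37 °C in the dark and fluorescence read at ex 544/em 590 nm. Viability is expressed as % of vehicle after blank subtraction; mean ± S.E.M., ≥3 experiments.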

[11] = Cell cycle arrest in human HL60 cells assessed as accumulation at polyploid Gn phase at 50 uM after 48 hrs by propidium iodide staining-based flow cytometric analysis (reference value: 3.02 +/- 0.56%); format: functional; details: HL-60
[12] = Cell cycle arrest in human HL60 cells assessed as accumulation at G0/G1 phase at 50 uM after 72 hrs by propidium iodide staining-based flow cytometric analysis (reference value: 59.5 +/- 1.5%); format: functional; details: HL-60
[13] = Binding affinity to salmon sperm DNA assessed as increase in thermal melting temperature by spectrophotometric analysis; details: Salmonidae
[14] = Cell cycle arrest in human HL60 cells assessed as accumulation at pre-G1 phase at 50 uM after 48 hrs by propidium iodide staining-based flow cytometric analysis (reference value: 1.41 +/- 0.32%); format: functional; details: HL-60
[15] = Cell cycle arrest in human HL60 cells assessed as accumulation at G0/G1 phase at 50 uM after 24 hrs by propidium iodide staining-based flow cytometric analysis (reference value: 56.05 +/- 1.4%); format: functional; details: HL-60
[16] = Cell cycle arrest in human HL60 cells assessed as accumulation at G2/M phase at 50 uM after 72 hrs by propidium iodide staining-based flow cytometric analysis (reference value: 10.53 +/- 0.81%); format: functional; details: HL-60
[17] = Cell cycle arrest in human HL60 cells assessed as accumulation at S phase at 50 uM after 24 hrs by propidium iodide staining-based flow cytometric analysis (reference value: 24.46 +/- 1.15%); format: functional; details: HL-60
[18] = Cytotoxicity against mouse NIH/3T3 cells assessed as cell viability reduction at 50 to 100 uM incubated for 72 hrs by alamar blue-based fluorimetric assay; details: nih3t3, 72 h
In short: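 NIH/3T3 cells seeded at 10,000 cells/mL and left 24 h at 37 °C before treatment. Compound at 50 or 100 μM final for 72 h, vehicle 1% (v/v) ddH2O. AlamarBlue 10% (v/v) then added for 4.5 h in darkness at 37 °C. Fluorescence read at ex 544/em 590 nm, blank subtracted, expressed as % of vehicle control. Mean ± S.E.M., at least 3 experiments.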

[19] = system: HL-60; test: Induction of apoptosis in human HL60 cells assessed as caspase 3/7 activation at 50 to 100 uM after 48 hrs by caspase-glo luminescence assay relative to vehicle control; format: functional, cell-based
In short: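 HL-60 cells seeded at 20,000 cells/100 μl and treated 48 h with 0, 50 or 100 μM. Viability first measured by AlamarBlue. Cells then lysed with an equal volume of Caspase-Glo 3/7 reagent, shaken 1 h at room temperature in darkness, and luminescence read. Luminescence normalised to viability. Mean ± SEM, ≥3 experiments; P<0.05 taken as significant.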

[20] = Cell cycle arrest in human HL60 cells assessed as accumulation at S phase at 50 uM after 48 hrs by propidium iodide staining-based flow cytometric analysis (reference value: 24.29 +/- 1.37%); format: functional; details: HL-60
[21] = system: HL-60; test: Induction of apoptosis in human HL60 cells at 100 uM after 72 hrs by propidium iodide staining-based flow cytometric analysis; format: functional
In short: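 HL-60 cells seeded at 200,000 cells/mL and treated 72 h, vehicle 1% (v/v) ddH2O. Harvested by centrifugation, fixed overnight in ice-cold 70% EtOH/PBS at −20 °C, then PI-stained 30 min at 37 °C. Flow cytometry of 10,000 gated events. Apoptosis taken from pre-G1 (<2N DNA) peak. Mean ± S.E.M., ≥3 experiments.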

[22] = Cytotoxicity against human HL60 cells assessed as cell viability reduction incubated for 72 hrs by alamar blue assay; format: functional, cell-based; details: HL-60, 72 h
In short: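 HL-60 cells in log phase, 40,000 per well, were treated in triplicate with compound at 10–100 µM (final, 1:100 from ddH2O stocks) or 1% ddH2O vehicle for 72 h at 37 °C. AlamarBlue was then added for 4.5 h in the dark and fluorescence read at ex 544/em 590 nm. Viability is blank-subtracted and expressed as % of vehicle. IC50 comes from a sigmoidal fit; ≥3 independent experiments.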

[23] = Cytotoxicity in human MCF10A cells assessed as induction of apoptosis at 50 to 100 uM after 72 hrs by propidium iodide staining-based flow cytometric analysis; format: cell-based; details: mcf-10a; in short: as §1
[24] = Cytotoxicity against human Kelly cells assessed as cell viability reduction incubated for 72 hrs by alamar blue assay; format: functional, cell-based
In short: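 Kelly cells, 6000 per well, were allowed to attach for 24 h, then treated in triplicate at 0.1–100 µM final or with ddH2O vehicle for 72 h at 37 °C. AlamarBlue was added for 4.5 h in the dark and fluorescence read at ex 544/em 590 nm. Blank-subtracted % of vehicle; IC50 from a sigmoidal dose-response fit; ≥3 independent experiments.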

[25] = system: HL-60; test: Induction of mitochondrial membrane depolarization in human HL60 cells at 50 to 100 uM after 48 hrs by JC1 staining-based flow cytometric analysis relative to vehicle control; format: functional, cell-based
In short: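 HL-60 cells at 200,000 cells/mL exposed 48 h to 0, 50 or 100 μM. Washed in PBS and stained with JC-1 (5 μM) 30 min at 37 °C. Resuspended in ice-cold PBS and read by flow cytometry: excitation 488 nm, emission 535 (green) and 595 nm (red). Rising green:red ratio scored as ΔΨm loss; % cells with loss reported. Mean ± SEM, ≥3 experiments.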

[26] = Dissociation constant, pKa of the compound in 10 mM sodium phosphate buffer at pH 2 by UV spectroscopic analysis; format: physicochemical

**Q.** With `N=C(N)Oc1ccc(Sc2ccc(O)cc2)cc1` as the molecule, how does the Activity [1] read?
**A.** Its Activity is 16.2%.

**Q.** And the Activity [2]?
**A.** The Activity was 15.8%.

**Q.** And the Activity [3]?
**A.** The Activity was 11.6%.

**Q.** And the Activity [4]?
**A.** The Activity was 9%.

**Q.** And the Activity [5]?
**A.** Its Activity is 12.7%.

**Q.** And the Activity [6]?
**A.** The Activity was 39.9%.

**Q.** And the Activity [7]?
**A.** Its Activity is 52.4%.

**Q.** What about the Activity [8] of the same molecule?
**A.** The Activity was “Non-toxic”.

**Q.** What about the Activity [9] of the same molecule?
**A.** Its Activity is 5.98%.

**Q.** And the Activity [10]?
**A.** Its Activity is “Non-toxic”.

**Q.** And the Activity [11]?
**A.** Its Activity is 15.3%.

**Q.** And the Activity [12]?
**A.** The Activity was 18.2%.

**Q.** And the ΔTm [13]?
**A.** Its ΔTm is 2 °C.

**Q.** What about the Activity [14] of the same molecule?
**A.** The Activity was 55.5%.

**Q.** What about the Activity [15] of the same molecule?
**A.** Its Activity is 11.2%.

**Q.** What about the Activity [16] of the same molecule?
**A.** Its Activity is 8.67%.

**Q.** And the Activity [17]?
**A.** The Activity was 14.9%.

**Q.** And the Activity [18]?
**A.** Its Activity is “Toxic”.

**Q.** What about the Activity [19] of the same molecule?
**A.** Its Activity is “Active”.

**Q.** And the Activity [20]?
**A.** Its Activity is 10.4%.

**Q.** What about the Activity [21] of the same molecule?
**A.** Its Activity is 63.6%.

**Q.** What about the IC50 [22] of the same molecule?
**A.** The IC50 was 52.9 µM.

**Q.** What about the Activity [23] of the same molecule?
**A.** Its Activity is “Non-toxic”.

**Q.** What about the IC50 [24] of the same molecule?
**A.** The IC50 was 33.9 µM.

**Q.** What about the Activity [25] of the same molecule?
**A.** The Activity was “Active”.

**Q.** Which results are given for `N=C(N)Oc1ccc(Oc2ccc(OC(=N)N)cc2)cc1`?
**A.** ΔTm [13]: 5 °C; pKa [26]: 10.4; IC50 [22]: > 100 µM
